Measured values published in PMC4822987 (Acta crystallographica. Section F, Structural biology …, 2016).

Tests used:
S. mansoni arginase = conditions: relative to ABH, ref Hai et al., 2014; cited from earlier work
human arginase II = conditions: relative to ABH, ref Golebiowski et al., 2013; cited from earlier work
human arginase I = conditions: relative to ABH, ref Van Zandt et al., 2013; cited from earlier work
[1] = molecular target: Leishmania mexicana arginase (LmARG) (Leishmania mexicana, UniProt Q6TUJ5); assay: Inhibitory activity assay, colorimetric arginase activity; assay type: biochemical
Procedure, shortened: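 Recombinant LmARG (1 µM) started the reaction in 50 mM EPPS pH 8.0 with 100 µM MnCl2 and 30 mM L-arginine at 21°C. After 20 min it was stopped with H2SO4/H3PO4 acid plus α-isonitrosopropiophenone dye, then heated at 90°C for 1 h. Urea was read at 550 nm. Ki came from IC50 via Cheng–Prusoff, with Km from 0.5–150 mM arginine.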

| IC50 [1] [nM] | Ki [1] [nM] | Structure (SMILES) | improved affinity in comparison with parent inhibitor ABH (S. mansoni arginase) [fold] | improved inhibitory potency in comparison with parent inhibitor ABH (human arginase II) [fold] | improved inhibitory potency (IC50) in comparison with parent inhibitor ABH (human arginase I) [fold] |
| --- | --- | --- | --- | --- | --- |
| 1700 ± 400 | 1100 ± 300 | N[C@@](CCCCB(O)O)(C(=O)O)C1CCN(Cc2ccc(Cl)c(Cl)c2)CC1 (racemic) [ABHDP, (R)-2-amino-6-borono-2-[1-(3,4-dichlorobenzyl)piperidin-4-yl]hexanoic acid] | 2.4 | 7.4 | 7.4 |
| 2100 ± 300 | 1400 ± 200 | N[C@](CCCCB(O)O)(CCN1CCCCC1)C(=O)O [ABHPE, (R)-2-amino-6-borono-2-[2-(piperidin-1-yl)ethyl]hexanoic acid] | 5.0 | 3.8 | 6.5 |
| 1300 ± 200 | 900 ± 100 | N[C@@H](CCCCB(O)O)C(=O)O [ABH, 2-(S)-amino-6-boronohexanoic acid, reference compound] | – | – | – |
